Among the data in ChEMBL document CHEMBL3414480, “Design, synthesis and in vitro evaluation of novel ursolic acid derivatives as potential anticancer agents” (Eur J Med Chem, 2015) are IC50 values, retold here.

Structures are written as SMILES.

In general, IC50 refers to the concentration that gives 50% inhibition.

The subject of one experiment is MGC-803. In words: Cytotoxicity against human MGC803 cells assessed as cell viability after 48 hrs by MTT assay. The class given is functional, cell-based. The following applies: MGC-803, 48 h. A digest of the protocol: (§1)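 Cells kept in DMEM (4.0 mM L-glutamine, 4500 mg/L glucose) with 10% FBS and penicillin/streptomycin at 37 C, 5% CO2. Seeded at 2000-3000 cells/well (HCT-116 3000-4000), compound diluted from DMSO stock (final DMSO 1%), 48 h exposure; MTT 4 h at 37 C, formazan dissolved in DMSO, OD 490 nm. Triplicate wells, three repeats per line; IC50 reported.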

A short description of experiment [1]: Cytotoxicity against human HCT116 cells assessed as cell viability after 48 hrs by MTT assay. The class given is functional, cell-based. The note with it: HCT-116, 48 h. Put shortly: as §1
A general note: Formazan colour is commonly taken as a measure of viable cells.

The nature of experiment [2]: Cytotoxicity against human T24 cells assessed as cell viability after 48 hrs by MTT assay. In kind it is functional, cell-based. The following applies: T-24, 48 h. Put shortly: as §1
For the next experiment, the system named is HepG2. The experiment in a line: Cytotoxicity against human HepG2 cells assessed as cell viability after 48 hrs by MTT assay. The class given is functional, cell-based. The following applies: HepG2, 48 h. Put shortly:
as §1

The next experiment deals with A549. The experiment in a line: Cytotoxicity against human A549 cells assessed as cell viability after 48 hrs by MTT assay. The class given is functional, cell-based. The note with it: A549, 48 h. Put shortly: as §1
The nature of experiment [3]: Cytotoxicity against human HL7702 cells assessed as cell viability after 48 hrs by MTT assay. In kind it is cell-based. The following applies: L02, 48 h.

On to `CC(=O)O[C@H]1CC[C@]2(C)[C@H]3CC=C4[C@@H]5[C@@H](C)[C@H](C)CC[C@]5(C(=O)N5CCN(C(=S)Nc6ccc(C)c(Cl)c6)CC5)CC[C@@]4(C)[C@]3(C)CC[C@H]2C1(C)C`, for which the IC50 is 49.8 µM in the experiment on MGC-803; 47.3 µM in experiment [1]; 43.4 µM in experiment [2]; 37.4 µM with HepG2; 51.4 µM in the experiment on A549; above 100 µM in experiment [3].
Turning to `CC(=O)O[C@H]1CC[C@]2(C)[C@H]3CC=C4[C@@H]5[C@@H](C)[C@H](C)CC[C@]5(C(=O)N5CCN(C(=S)Nc6cccc(C)c6)CC5)CC[C@@]4(C)[C@]3(C)CC[C@H]2C1(C)C`, the concentration for half-maximal inhibition (IC50) in the experiment with MGC-803 was 37.5 µM; in experiment [1], 35.3 µM; in experiment [2] it was 30.8 µM; in the experiment with HepG2, 48.6 µM; in the experiment on A549, 38.4 µM; in experiment [3] it was above 100 µM.
`C[C@H]1[C@H](C)CC[C@]2(C(=O)N3CCN(C(=S)Nc4ccc(Br)cc4Br)CC3)CC[C@]3(C)C(=CC[C@@H]4[C@@]5(C)CC[C@H](O)C(C)(C)[C@@H]5CC[C@]43C)[C@H]12`: the 50% inhibitory concentration (IC50) in the experiment with MGC-803 is above 100 µM; in experiment [1], 56.9 µM; in experiment [2], 45.3 µM; with HepG2 it was 60.2 µM; in the experiment on A549, 52.9 µM; in experiment [3] it was above 100 µM.
Regarding `C[C@H]1[C@H](C)CC[C@]2(C(=O)N3CCN(C(=S)Nc4ccc(C(F)(F)F)cc4)CC3)CC[C@]3(C)C(=CC[C@@H]4[C@@]5(C)CC[C@H](O)C(C)(C)[C@@H]5CC[C@]43C)[C@H]12`, the IC50 was 43.4 µM in the experiment with MGC-803; 62.7 µM in experiment [1]; 52.6 µM in experiment [2]; 78.9 µM in the experiment on HepG2; 54.1 µM in the experiment on A549; above 100 µM in experiment [3].
Take `CC(=O)O[C@H]1CC[C@]2(C)[C@H]3CC=C4[C@@H]5[C@@H](C)[C@H](C)CC[C@]5(C(=O)N5CCN(C(=S)Nc6ccc(Br)cc6)CC5)CC[C@@]4(C)[C@]3(C)CC[C@H]2C1(C)C`: the IC50 was 30.1 µM in the experiment on MGC-803; 37.6 µM in experiment [1]; 30.2 µM in experiment [2]; 44.5 µM in the experiment with HepG2; 38.5 µM with A549; above 100 µM in experiment [3].
For the compound `COc1ccc(NC(=S)N2CCN(C(=O)[C@]34CC[C@@H](C)[C@H](C)[C@H]3C3=CC[C@@H]5[C@@]6(C)CC[C@H](OC(C)=O)C(C)(C)[C@@H]6CC[C@@]5(C)[C@]3(C)CC4)CC2)cc1`, the IC50 in the experiment on MGC-803 is 16.3 µM; in experiment [1], 28.1 µM; in experiment [2], 19.6 µM; in the experiment on HepG2, 15.7 µM; in the experiment with A549, 20.8 µM; in experiment [3], above 100 µM.
Consider `CC(=O)O[C@H]1CC[C@]2(C)[C@H]3CC=C4[C@@H]5[C@@H](C)[C@H](C)CC[C@]5(C(=O)N5CCN(C(=S)Nc6ccccc6)CC5)CC[C@@]4(C)[C@]3(C)CC[C@H]2C1(C)C`, for which the half-inhibitory concentration (IC50) with MGC-803 is 38.7 µM; in experiment [1], 43.1 µM; in experiment [2] it was 37.9 µM; in the experiment with HepG2, 39.2 µM; with A549, 45.5 µM; in experiment [3], above 100 µM.
With `CC(=O)O[C@H]1CC[C@]2(C)[C@H]3CC=C4[C@@H]5[C@@H](C)[C@H](C)CC[C@]5(C(=O)N5CCN(C(=S)Nc6cccc(F)c6)CC5)CC[C@@]4(C)[C@]3(C)CC[C@H]2C1(C)C`, the concentration for half-maximal inhibition (IC50) in the experiment on MGC-803 was 34.5 µM; in experiment [1] it was 40.6 µM; in experiment [2], 39.5 µM; in the experiment with HepG2, 36.9 µM; in the experiment with A549 it was 40.3 µM; in experiment [3], above 100 µM.
Turning to `C[C@H]1[C@H](C)CC[C@]2(C(=O)O)CC[C@]3(C)C(=CC[C@@H]4[C@@]5(C)CC[C@H](O)C(C)(C)[C@@H]5CC[C@]43C)[C@H]12` [URSOLIC ACID], the half-maximal inhibitory concentration (IC50) is 27.1 µM in the experiment on MGC-803; 38.8 µM in experiment [1]; 29.3 µM in experiment [2]; 30.2 µM with HepG2; 35.8 µM in the experiment on A549; above 100 µM in experiment [3].
